Laboratory results taken from ChEMBL document CHEMBL1128523, “Non-peptide fibrinogen receptor antagonists. 7. Design and synthesis of a potent, orally active fibrinogen receptor antagonist” (J Med Chem, 1995).
Values belong to the compound of their own block, whether it stands above or below them. Where a SMILES comes first, the peptide text is derived from it. Bridges are numbered along the chain shown (N, C = ends).

Tests used:
[1] = species: Homo sapiens; assay: Concentration required to inhibit the rate of platelet aggregation by 50% was determined with human gel filtered platelets (GFP); type: functional
Outline: (§1)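 Light-transmittance aggregometry at 37 °C on human gel-filtered platelets (2 × 10^8 platelets/mL) with 0.1 mg/mL human fibrinogen and 1 mM CaCl2; 10 μM ADP added last to start aggregation.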

[2] = system: Canis familiaris; assay: Ex vivo antiplatelet activity was assessed following oral administration at a dose of 1 mg/kg to dogs in the presence of 10 uM of ADP and 1 uM of epinephrine at 40 min; type: functional; settings: Canis lupus familiaris
Outline: (§2)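 Four conscious mongrel dogs in slings, single oral 1.0 mg/kg crystalline solid in gelatin capsules; citrated venous blood (3.8% citrate) taken at baseline and 20–1440 min. PRP aggregation to ADP or collagen, each with 1 μM epinephrine, as % inhibition vs baseline. Mean ± SEM, n = 4.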

[3] = species: Canis familiaris; assay: Whole blood platelet count was determined as delta% from baseline; type: functional, Canis lupus familiaris
Outline: (§3)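 Dogs given 1.0 mg/kg orally by capsule (n = 4); 1 mL citrated venous blood per time point (baseline to 1440 min) counted on an automated hematology analyzer; reported as 10^3/μL and Δ% from baseline, mean ± SEM.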

[4] = system: Canis familiaris; assay: Ex vivo antiplatelet activity was assessed following oral administration at a dose of 1 mg/kg to dogs in the presence of 10 uM of ADP and 1 uM of epinephrine at 350 min; type: functional; settings: Canis lupus familiaris; outline: as §2
[5] = system: Canis familiaris; assay: Ex vivo antiplatelet activity was assessed following oral administration at a dose of 1 mg/kg to dogs in the presence of 10 uM of ADP and 1 uM of epinephrine at 20 min; type: functional; settings: Canis lupus familiaris; outline: as §2
[6] = system: Canis familiaris; assay: Ex vivo antiplatelet activity was assessed following oral administration at a dose of 1 mg/kg to dogs in the presence of […] and 1 uM of epinephrine at 150 min; type: functional; settings: Canis lupus familiaris, 2.5 h; outline: as §2
[7] = system: Canis familiaris; assay: Ex vivo antiplatelet activity was assessed following oral administration at a dose of 1 mg/kg to dogs in the presence of 10 uM of ADP and 1 uM of epinephrine at 250 min; type: functional; settings: Canis lupus familiaris; outline: as §2
[8] = species: Homo sapiens; assay: Concentration required to inhibit platelet aggregation by 50%; type: functional; outline: as §1
[9] = system: Canis familiaris; assay: Ex vivo antiplatelet activity was assessed following oral administration at a dose of 1 mg/kg to dogs in the presence of 10 uM of collagen and 1 uM of epinephrine at 90 min; type: functional; settings: Canis lupus familiaris, 1.5 h; outline: as §2
[10] = system: Canis familiaris; assay: Ex vivo antiplatelet activity was assessed following oral administration at a dose of 1 mg/kg to dogs in the presence of 10 uM of ADP and 1 uM of epinephrine at 90 min; type: functional; settings: Canis lupus familiaris, 1.5 h; outline: as §2
[11] = species: Canis familiaris; assay: In vitro concentration required to inhibit the rate of dog platelet aggregation (in platelet rich plasma) by 50% was determined in presence of 10 uM of ADP and 1 uM of epinephrine; type: functional; settings: Canis lupus familiaris
Outline: (§4)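 PRP from blood spun at 150g for 5 min, count set to 200 000 cells/mm3 with PPP; 300 μL held 3 min at 37 °C before agonist. Aggregation read as % change in light transmission, PPP = 100%; inhibition relative to baseline response. Mean ± SE, n = 3–7.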

[12] = system: Canis familiaris; assay: Ex vivo antiplatelet activity was assessed following oral administration at a dose of 1 mg/kg to dogs in the presence of 10 uM of collagen and 1 uM of epinephrine at 350 min; type: functional; settings: Canis lupus familiaris; outline: as §2
[13] = system: Canis familiaris; assay: Ex vivo antiplatelet activity was assessed following oral administration at a dose of 1 mg/kg to dogs in the presence of 10 uM of ADP and 1 uM of epinephrine at 1440 min; type: functional; settings: Canis lupus familiaris, 24 h; outline: as §2
[14] = species: Homo sapiens; assay: In vitro concentration required to inhibit the rate of human platelet aggregation (in platelet rich plasma) by 50% was determined in presence of 0.5 U/mL of thrombin and 1 mM GPRP; type: functional; outline: as §4
[15] = system: Canis familiaris; assay: Ex vivo antiplatelet activity was assessed following oral administration at a dose of 1 mg/kg to dogs in the presence of […] and 1 uM of epinephrine at 0 min; type: functional; settings: Canis lupus familiaris, 0 h; outline: as §2
[16] = system: Canis familiaris; assay: Ex vivo antiplatelet activity was assessed following oral administration at a dose of 1 mg/kg to dogs in the presence of 10 uM of ADP and 1 uM of epinephrine at 150 min; type: functional; settings: Canis lupus familiaris, 2.5 h; outline: as §2
[17] = system: Canis familiaris; assay: Ex vivo antiplatelet activity was assessed following oral administration at a dose of 1 mg/kg to dogs in the presence of […] and 1 uM of epinephrine at 70 min; type: functional; settings: Canis lupus familiaris; outline: as §2
[18] = In vitro concentration required to inhibit the rate of chimp platelet aggregation (in platelet rich plasma) by 50% was determined in presence of 10 ug/mL of collagen; type: functional; settings: Pan troglodytes; outline: as §4
[19] = system: Canis familiaris; assay: Ex vivo antiplatelet activity was assessed following oral administration at a dose of 1 mg/kg to dogs in the presence of […] and 1 uM of epinephrine at 300 min; type: functional; settings: Canis lupus familiaris, 5 h; outline: as §2
[20] = system: Canis familiaris; assay: Ex vivo antiplatelet activity was assessed following oral administration at a dose of 1 mg/kg to dogs in the presence of 10 uM of collagen and 1 uM of epinephrine at 480 min; type: functional; settings: Canis lupus familiaris, 8 h; outline: as §2
[21] = system: Canis familiaris; assay: Ex vivo antiplatelet activity was assessed following oral administration at a dose of 1 mg/kg to dogs in the presence of 10 uM of ADP and 1 uM of epinephrine at 480 min; type: functional; settings: Canis lupus familiaris, 8 h; outline: as §2
[22] = system: Canis familiaris; assay: Ex vivo antiplatelet activity was assessed following oral administration at a dose of 1 mg/kg to dogs in the presence of 10 uM of ADP and 1 uM of epinephrine at 0 min; type: functional; settings: Canis lupus familiaris, 0 h; outline: as §2
[23] = species: Homo sapiens; assay: In vitro concentration required to inhibit the rate of human platelet aggregation (in platelet rich plasma) by 50% was determined in presence of 10 uM of ADP; type: functional; outline: as §4
[24] = system: Canis familiaris; assay: Ex vivo antiplatelet activity was assessed following oral administration at a dose of 1 mg/kg to dogs in the presence of […] and 1 uM of epinephrine at 1440 min; type: functional; settings: Canis lupus familiaris, 24 h; outline: as §2
[25] = species: Canis familiaris; assay: Whole blood platelet count was determined in 10e3/uL; type: functional, Canis lupus familiaris; outline: as §3
[26] = species: Homo sapiens; assay: In vitro concentration required to inhibit the rate of human platelet aggregation (in platelet rich plasma) by 50% was determined in presence of 10 uM of epinephrine; type: functional; outline: as §4
[27] = species: Homo sapiens; assay: In vitro concentration required to inhibit the rate of human platelet aggregation (in platelet rich plasma) by 50% was determined in presence of 10 ug/mL of collagen; type: functional; outline: as §4
[28] = In vitro concentration required to inhibit the rate of chimp platelet aggregation (in platelet rich plasma) by 50% was determined in presence of 20 uM of ADP; type: functional; settings: Pan troglodytes; outline: as §4
[29] = system: Canis familiaris; assay: Ex vivo antiplatelet activity was assessed following oral administration at a dose of 1 mg/kg to dogs in the presence of […] and 1 uM of epinephrine at 250 min; type: functional; settings: Canis lupus familiaris; outline: as §2
[30] = system: Canis familiaris; assay: Ex vivo antiplatelet activity was assessed following oral administration at a dose of 1 mg/kg to dogs in the presence of 10 uM of ADP and 1 uM of epinephrine at 300 min; type: functional; settings: Canis lupus familiaris, 5 h; outline: as §2
[31] = system: Canis familiaris; assay: Ex vivo antiplatelet activity was assessed following oral administration at a dose of 1 mg/kg to dogs in the presence of 10 uM of ADP and 1 uM of epinephrine at 200 min; type: functional; settings: Canis lupus familiaris; outline: as §2
[32] = system: Canis familiaris; assay: Ex vivo antiplatelet activity was assessed following oral administration at a dose of 1 mg/kg to dogs in the presence of 10 uM of collagen and 1 uM of epinephrine at 40 min; type: functional; settings: Canis lupus familiaris; outline: as §2
[33] = system: Canis familiaris; assay: Ex vivo antiplatelet activity was assessed following oral administration at a dose of 1 mg/kg to dogs in the presence of 10 uM of ADP and 1 uM of epinephrine at 70 min; type: functional; settings: Canis lupus familiaris; outline: as §2
[34] = system: Canis familiaris; assay: Ex vivo antiplatelet activity was assessed following oral administration at a dose of 1 mg/kg to dogs in the presence of […] and 1 uM of epinephrine at 20 min; type: functional; settings: Canis lupus familiaris; outline: as §2
[35] = species: Canis familiaris; assay: In vitro concentration required to inhibit the rate of dog platelet aggregation (in platelet rich plasma) by 50% was determined in presence of 10 ug/mL of collagen and 1 uM of epinephrine; type: functional; settings: Canis lupus familiaris; outline: as §4
[36] = system: Canis familiaris; assay: Ex vivo antiplatelet activity was assessed following oral administration at a dose of 1 mg/kg to dogs in the presence of […] and 1 uM of epinephrine at 200 min; type: functional; settings: Canis lupus familiaris; outline: as §2

- IC50 [1]: 83 nM
SMILES: O=C(O)CCNC(=O)CN1CCC[C@@H](CCC2CCNCC2)C1=O

- IC50 [1]: 8400 nM
SMILES: O=C(O)CCNC(=O)CNC(=O)CCCC1CCNCC1

- IC50 [1]: 680 nM
SMILES: CC(=O)N[C@H]1CSSC[C@@H](C(=O)O)NC(=O)[C@H](CC(=O)O)NC(=O)CNC(=O)[C@H](CCCN=C(N)N)NC1=O (Ac-CRGDC-OH; disulfide 1-5)

The remaining lines, values behind:

SMILES: C[C@@H](CC(=O)O)NC(=O)CN1CCC[C@@H](CCC2CCNCC2)C1=O
- IC50 [1]: 7800 nM

SMILES: C[C@H](CC(=O)O)NC(=O)CN1CCC[C@@H](CCC2CCNCC2)C1=O
- IC50 [1]: 32 nM
- inhibition in vivo at 1 mg/kg [2]: 86%
- Delta [3]: -0.5% [middle of 10 runs]
- inhibition in vivo at 1 mg/kg [4]: 81%
- inhibition in vivo at 1 mg/kg [5]: 50%
- inhibition in vivo at 1 mg/kg [6]: 94%
- inhibition in vivo at 1 mg/kg [7]: 90%
- IC50 [8]: 32 nM
- inhibition in vivo at 1 mg/kg [9]: 75%
- inhibition in vivo at 1 mg/kg [10]: 96%
- IC50 [11]: 41 nM
- inhibition in vivo at 1 mg/kg [12]: 54%
- inhibition in vivo at 1 mg/kg [13]: 2%
- IC50 [14]: 27 nM
- inhibition in vivo at 1 mg/kg [15]: 0%
- inhibition in vivo at 1 mg/kg [16]: 96%
- inhibition in vivo at 1 mg/kg [17]: 79%
- IC50 [18]: 40 nM
- inhibition in vivo at 1 mg/kg [19]: 67%
- inhibition in vivo at 1 mg/kg [20]: 31%
- inhibition in vivo at 1 mg/kg [21]: 63%
- inhibition in vivo at 1 mg/kg [22]: 0%
- IC50 [23]: 23 nM
- inhibition in vivo at 1 mg/kg [24]: 3%
- Platelet count [25]: 322000 µL⁻¹
- IC50 [26]: 36 nM
- IC50 [27]: 67 nM
- IC50 [28]: 42 nM
- inhibition in vivo at 1 mg/kg [29]: 72%
- inhibition in vivo at 1 mg/kg [30]: 91%
- inhibition in vivo at 1 mg/kg [31]: 94%
- inhibition in vivo at 1 mg/kg [32]: 79%
- inhibition in vivo at 1 mg/kg [33]: 93%
- inhibition in vivo at 1 mg/kg [34]: 48%
- IC50 [35]: 40 nM
- inhibition in vivo at 1 mg/kg [36]: 78%
